Active and inactive are the calls of the source. The calls are words filed in the database; no cut-off is given here.

Broadly, the IC50 is the concentration that inhibits the measured activity by half. The term inhibition denotes the percentage by which the read-out fell short of the control. A word on the Ki: it is a dissociation constant, usually derived from enzyme kinetics or from competition with a known ligand. High values mean a looser hold on the target, low ones a stronger hold on the target.

For experiment [1], the target named is T1, Sphingosine kinase 2 (Homo sapiens) (UniProt Q9NRA0).
T1 sequence (whole entry): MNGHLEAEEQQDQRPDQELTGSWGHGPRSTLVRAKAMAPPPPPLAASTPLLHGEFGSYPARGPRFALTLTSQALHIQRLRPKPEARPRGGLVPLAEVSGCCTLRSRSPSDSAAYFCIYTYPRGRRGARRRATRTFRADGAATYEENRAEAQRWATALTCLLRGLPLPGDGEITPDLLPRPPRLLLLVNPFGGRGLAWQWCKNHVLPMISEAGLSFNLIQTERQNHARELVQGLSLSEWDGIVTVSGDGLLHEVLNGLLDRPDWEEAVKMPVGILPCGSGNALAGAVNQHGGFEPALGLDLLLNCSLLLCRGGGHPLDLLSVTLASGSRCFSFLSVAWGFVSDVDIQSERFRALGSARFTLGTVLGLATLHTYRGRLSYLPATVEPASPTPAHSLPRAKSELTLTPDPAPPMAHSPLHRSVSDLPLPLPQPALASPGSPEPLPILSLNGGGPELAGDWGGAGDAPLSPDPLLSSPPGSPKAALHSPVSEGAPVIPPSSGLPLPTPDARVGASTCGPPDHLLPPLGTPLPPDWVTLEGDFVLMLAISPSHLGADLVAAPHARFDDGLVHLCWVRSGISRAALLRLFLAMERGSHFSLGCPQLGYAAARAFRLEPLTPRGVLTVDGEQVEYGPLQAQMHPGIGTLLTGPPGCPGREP
Description: Activity at purified SK2 (unknown origin) using ATP at 250 uM relative to control.

Experiment [2] has as its target T2, Sphingosine kinase 1 (Homo sapiens, UniProt Q9NYA1). Description: Activity at recombinant SK1 (unknown origin) using ATP at 250 uM relative to control.
The nature of experiment [3]: Decrease of SK1 expression in human PAMSC cells at 10 uM after 24 hrs by Western blot analysis in presence of proteasomal inhibitor MG132. It is filed as functional, cell-based. (Immunoblotting shows a protein as a band on a membrane.)
Experiment [4] deals with T2, Sphingosine kinase 1. Description: Inhibition of recombinant SK1 (unknown origin) using sphingosine and [gamma-32P]ATP as substrate after 30 mins.
The target in experiment [5] is T3, Sphingosine kinase 2 (Homo sapiens, UniProt Q9NRA0).
T3 sequence (Q9NRA0 whole entry): T1 sequence (whole entry)
Description: Inhibition of purified SK2 (unknown origin) using sphingosine and [gamma-32P]ATP as substrate after 30 mins. An outline of the steps:
(§1)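 Buffer: 20 mM Tris pH 7.4 with EDTA, phosphatase and protease inhibitors, 20% glycerol and 400 mM KCl. Inhibitors were added in DMSO; control was 5% v/v DMSO.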

Experiment [6] is described as follows: Decrease of SK1 expression in human PAMSC cells at 10 uM after 24 hrs by Western blot analysis. In kind it is functional, cell-based.
In experiment [7] the test system is PAMSC. The experiment can be described thus: Inhibition of DNA synthesis in human PAMSC cells assessed as [3H]-thymidine incorporation into DNA at 100 nM to 1 uM after 24 hrs. In kind it is functional, cell-based. An outline of the steps: (§2)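 Pulmonary arterial smooth muscle cells were grown to 60% confluency and quiesced 24 h in basal medium with 0.1% eFCS. They were then treated with inhibitor in DMSO (vehicle 0.1% DMSO) for 48 h in complete medium, with [3H]-thymidine (0.25 µCi/mL) added for the final 24 h. Cells were washed with TCA, solubilised in SDS/NaOH and counted by scintillation. Each concentration was run in triplicate.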
Background: Dividing cells build labelled thymidine or BrdU into new DNA.

Experiment [8] has as its system PAMSC. The note with it: Homo sapiens, 10 to 100 nM.
A short description of experiment [9]: Decrease of SK1 expression in human PAMSC cells at 100 nM after 24 hrs by Western blot analysis. It is filed as functional, cell-based.
The nature of experiment [10]: Decrease of SK1 expression in human PAMSC cells at 100 nM after 24 hrs by Western blot analysis in presence of proteasomal inhibitor MG132. In kind it is functional, cell-based.
Experiment [11] deals with T1, Sphingosine kinase 2 (Homo sapiens). The experiment can be described thus: Inhibition of purified SK2 (unknown origin) using sphingosine and [gamma-32P]ATP as substrate at 50 uM after 30 mins relative to control. Summed up: as §1
For experiment [12] the target is unchanged. The note with it: 50 uM.
The target is the same in experiment [13]. The note with it: 1.5 uM.
In experiment [14] the test system is PAMSC. Description: Inhibition of DNA synthesis in human PAMSC cells assessed as [3H]-thymidine incorporation into DNA at 300 nM after 24 hrs. It is filed as functional, cell-based. An outline of the steps: as §2
Experiment [15] concerns the target T3, Sphingosine kinase 2. The experiment can be described thus: Inhibition of SK2 (unknown origin). An outline of the steps: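 Purified SK2 (37 ng) run 30 min at 30 °C with 10 µM sphingosine complexed to fatty-acid-free BSA (0.2 mg/mL final) and 250 µM [γ-32P]ATP in 10 mM MgCl2. Buffer: 20 mM Tris pH 7.4 with phosphatase/protease inhibitors and 400 mM KCl. Inhibitor added in DMSO; control 5% v/v DMSO. Sphingosine level matches the SK2 Km.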

T2 sequence (Q9NYA1 whole entry): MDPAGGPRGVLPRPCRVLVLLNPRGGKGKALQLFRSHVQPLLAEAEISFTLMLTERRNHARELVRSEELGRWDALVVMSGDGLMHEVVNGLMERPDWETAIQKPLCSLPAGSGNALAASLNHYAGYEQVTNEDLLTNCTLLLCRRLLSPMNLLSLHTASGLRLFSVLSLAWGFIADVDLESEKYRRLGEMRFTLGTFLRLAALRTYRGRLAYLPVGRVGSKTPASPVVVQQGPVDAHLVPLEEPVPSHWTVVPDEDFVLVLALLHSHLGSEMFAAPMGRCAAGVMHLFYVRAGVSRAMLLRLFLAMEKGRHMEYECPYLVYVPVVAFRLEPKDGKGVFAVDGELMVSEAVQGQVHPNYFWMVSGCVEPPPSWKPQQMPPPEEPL

Consider `CCCCCCCCCCCCC/C=C\[C@@H](O)[C@@H](N)CO`, for which the outcome (in experiment [1]; on Sphingosine kinase 1 [2]) was Active.
Regarding `CCCCCCCCCCCCCCC[C@@H](O)[C@H](C)N`, the result in experiment [3] was inactive. For the same compound, the half-maximal inhibitory concentration (IC50) turned out to be 7.1 µM on Sphingosine kinase 1 [4] and 766 µM at Sphingosine kinase 2 [5]. Further, the result (in experiment [6]; in the experiment on PAMSC [7]) was Active.
In the case of `Cc1cc(CS(=O)(=O)c2ccccc2)cc(OCc2ccc(CN3CCC[C@@H]3CO)cc2)c1`, the inhibition entry in the experiment on PAMSC [8] is “inactive”. Besides, the result in experiment [9] was Active. In [10], the result was inactive.
As for `CCCCCCCCCCCCCCC[C@@H](O)[C@H](C)[N+](C)(C)C`, on Sphingosine kinase 1 [2], the outcome was Active.
Consider `CCCCCCCCCCCCCC[C@@H](O)[C@@H](O)[C@H](CO)NC(=O)Nc1ccc(C(F)(F)F)cc1`, for which the inhibition in experiment [11] came out at 53.9%.
On the same count and under the same terms, in the case of `CCCCCCCCCCCCC/C=C/[C@@H](O)[C@H](CO)NC(=S)Nc1ccc(F)cc1` it was 79.2%.
With `CCCCCCCCCCCCc1ccc(C(=O)N2CCC[C@H]2C(=N)N)cc1`, in experiment [12], the inhibition entry was “Active”. This compound also gave an inhibition in experiment [13] of 73.4%. Moreover, the inhibition entry in the experiment with PAMSC [14] was “inactive”.
Turning to `O=C(NCc1ccncc1)C12CC3CC(C1)CC(c1ccc(Cl)cc1)(C3)C2` [ABC-294640], the Ki on Sphingosine kinase 2 [15] turned out to be 10 µM.
Consider `CCCCCCCCCCCCCCC[C@@H](O)[C@H](CO)NC(=S)Nc1cccc(F)c1`, for which the outcome (in experiment [1]; at Sphingosine kinase 1 [2]) was Active. The inhibition result in [11] is “Active”.
`CCCCCCCCCCCCCC[C@H]1OC[C@H](NC(=S)Nc2c(F)c(F)c(F)c(F)c2F)[C@@H]1O`: the result on Sphingosine kinase 1 [2] was Active.
In [11], `CCCCCCCCCCCCCC[C@@H](O)[C@@H](O)[C@H](CO)NC(=S)Nc1ccc(F)cc1` showed an inhibition of 64.5%.
For `CCCCCCCCCCCCCCC[C@@H](O)[C@H](CO)NC(=S)Nc1cccc(C(F)(F)F)c1`, the result in experiment [1] was Active. The IC50 amounted to 69 µM on Sphingosine kinase 1 [4] and 21.8 µM against Sphingosine kinase 2 [5]. Moreover, in experiment [11], the inhibition amounted to 80%. Moreover, in [6], the outcome was inactive.
On to `CCCCCCCCCCCCCCOCC(O)[C@H](C)N(C)C` (single isomer, unassigned), for which the values for the IC50 at Sphingosine kinase 1 [4] and at Sphingosine kinase 2 [5] were 27.8 µM and 300 µM, respectively.
For `CCCCCCCCCCCCC/C=C/[C@@H](O)[C@H](CO)NC(=S)Nc1ccc(C(F)(F)F)cc1`, the inhibition result in experiment [11] was “Active”.

Values taken from ChEMBL document CHEMBL3132796 (Medchemcomm, 2013).
